Measured values from different studies.
Protocols differ between the studies behind these lines.
Target: RAC-alpha serine/threonine-protein kinase (AKT1, Homo sapiens, UniProt P31749)

N#Cc1ccccc1CSc1nnc2c(n1)[nH]c1ccccc12
remaining binding (binding, competition with immobilised ligand; 10 µM): 85%

C[C@@H]1CN(c2ccc3ncc(-c4ccc5[nH]nc(C6CC6)c5c4)n3n2)C[C@H](C)O1
remaining binding (binding, competition with immobilised ligand; 0.5 µM): 100%

COc1ccnn2ncc(-c3ccnc(N(C)C)n3)c12
remaining binding (binding; 1 µM): 100%

CNC(=O)[C@@H]1CC[C@@H](n2c(-c3ccc4cnccc4c3)nc3ccc(C(=O)NCc4cccc(C(N)=O)c4)cc32)C1
remaining binding (binding, competition with immobilised ligand; 1 µM): 100%

CCN1CCN(Cc2ccc(C(=O)Nc3ccc(C)c(Oc4ccc5c(c4)CC(=O)N5)c3)cc2C(F)(F)F)CC1
remaining binding (binding, competition with immobilised ligand; 1 µM): 94%

FC(F)(F)c1ccc2c(c1)nc(-c1cccnc1)n2C1CC1
remaining binding (cell-free assay, competition with immobilised ligand; 1 µM): 100%

c1cnn2ncc(-c3ccnc(N4CCC45COC5)n3)c2c1
remaining binding (binding; 1 µM): 95%

N#Cc1ccc(Nc2ccc3[nH]c(=O)[nH]c3c2)c(Cl)c1
remaining binding (cell-free assay, competition with immobilised ligand; 1 µM): 67%

CN(C)c1ncc(F)c(-c2cnn3ncccc23)n1
remaining binding (binding; 1 µM): 100%

O=C(c1ccc(Nc2ncc(Cl)c(-c3ccc(Cl)s3)n2)cc1)N1CCC(N2CCCC2)CC1
remaining binding (binding, competition with immobilised ligand; 1 µM): 100%

C[C@H](c1ccc(F)cc1)N(Cc1cccc(C(=O)O)c1)C(=O)c1cnc2ccccc2c1
remaining binding (cell-free assay, competition with immobilised ligand; 1 µM): 100%

FC(F)(F)Oc1cccc(-c2cnc3ccc(-c4ccncc4)nn23)c1
remaining binding (cell-free assay, competition with immobilised ligand; 5 µM): 88%

Cc1nc(N2CC[C@@H](O)C2)ncc1-c1cc(C(F)(F)F)cc2[nH]ncc12
remaining binding (binding, competition with immobilised ligand; 1 µM): 100%

O=C(c1ccc(Nc2nccc(-c3cc4ccccc4s3)n2)cc1)N1CCC(N2CCCC2)CC1
remaining binding (binding, competition with immobilised ligand; 1 µM): 100%

O=C(NCC1CCOCC1)c1n[nH]cc1NC(=O)c1c(F)cccc1F
remaining binding (binding, competition with immobilised ligand; 1 µM): 95%

N[C@@H]1CCN(c2nccc(-c3cnn4ncccc34)n2)C1
remaining binding (binding; 1 µM): 100%

O=C(Nc1cccnn1)N1CCC(=Cc2cccc(Oc3ccc(C(F)(F)F)cn3)c2)CC1
remaining binding (cell-free assay, competition with immobilised ligand; 1 µM): 93%

F[C@@H]1CCN(c2nccc(-c3cnn4ncccc34)n2)C1
remaining binding (binding; 1 µM): 100%

Cc1nc(Cc2cccc(C(F)(F)F)c2)sc1-c1ccc(C(N)=O)nc1
remaining binding (cell-free assay, competition with immobilised ligand; 1 µM): 82%

Cc1cnc(Nc2ccc(C(=O)N3CCC(N4CCCC4)CC3)cc2)nc1-c1cc2ccccc2s1
remaining binding (binding, competition with immobilised ligand; 1 µM): 100%

c1cncc(-c2cccc(Nc3nccc(NC4CCCCC4)n3)c2)c1
remaining binding (binding, competition with immobilised ligand; 10 µM): 71%

CS(=O)(=O)N1CCCC(NC(=O)[C@H](CCC2CCCCC2)NC(=O)c2ccc(CNc3ncnc4c3nnn4-c3ccccc3)cc2)C1 (stereo partly shown)
remaining binding (cell-free assay, competition with immobilised ligand; 0.1 µM): 100%

C[C@@H]1CCN(c2nccc(-c3cnn4ncccc34)n2)C1
remaining binding (binding; 1 µM): 93%

Cc1c(C(=O)O)cc(-c2ccc(C3CCNCC3)cc2)c2ccc(-c3ccc(C(F)(F)F)cc3)cc12
remaining binding (binding, competition with immobilised ligand; 1 µM): 100%

C=CC(=O)N1CCC(C(=O)NCC(=O)N2CCN(c3nc(-c4cnc(N)nc4C(F)F)nc(N4CCOCC4)n3)CC2)CC1
remaining binding (binding, competition with immobilised ligand; 1 µM): 94%
